Experimental data of several laboratories.
Organism: Salmonella enterica
Read-out: microbial growth

Structure (SMILES)	assay	system	setting	MIC
CC1(C)S[C@@H]2[C@H](NC(=O)[C@H](N)c3ccccc3)C(=O)N2[C@H]1C(=O)O	broth dilution			8 µg/mL
Cc1cc(NS(=O)(=O)c2ccc(N)cc2)no1			20 h, pH 7	64 µg/mL
C[C@@H](O)[C@H]1C(=O)N2C(C(=O)O)=C(S[C@@H]3CN[C@H](C(=O)N(C)C)C3)[C@H](C)[C@H]12	broth dilution	CHOLERAESUIS	clinical isolate	≤ 0.5 µg/mL
Cl.N=C(N)N/N=C/c1ccc(-c2ccc(/C=N/Nc3ccccc3Cl)cc2)cc1		ATCC14028		> 215 µg/mL
COc1cc(Cc2cnc(N)nc2N)cc(OC)c1OC			20 h, pH 7.2	0.25 µg/mL
CN(C)[C@@H]1C(O)=C(C(N)=O)C(=O)[C@@]2(O)C(O)=C3C(=O)c4c(O)cccc4[C@@](C)(O)[C@H]3C[C@@H]12		ATCC14028 TYPHIMURIUM		8 µg/mL
NC[C@H]1O[C@H](O[C@H]2[C@H](O)[C@@H](O[C@H]3O[C@H](CO)[C@@H](O)[C@H](N)[C@H]3O)[C@H](N)C[C@@H]2N)[C@H](N)C[C@@H]1O		ATCC14028		150 µg/mL
O=C(Nc1ccc2c(c1)OC(F)(F)O2)Nc1ccc(Cl)c(C(F)(F)F)c1		TYPHIMURIUM		> 100 µM
C/C(=N\NC(=N)N)c1ccc(Oc2ccc(/C(C)=N/NC(=N)N)cc2)cc1.Cl.Cl		ATCC14028		54.9 µg/mL
CNC(=O)c1cc(Oc2ccc(NC(=O)Nc3ccc(Cl)c(C(F)(F)F)c3)cc2)ccn1		TYPHIMURIUM		> 100 µM
O=C(O)c1cn(C2CC2)c2cc(N3CCNCC3)c(F)cc2c1=O			20 h, pH 7.2	0.0156 µg/mL
